Experimental data taken from ChEMBL document CHEMBL1121573, “2-(Aminomethyl)phenols, a new class of saluretic agents. 1. Effects of nuclear substitution” (J Med Chem, 1980).
“And” between values parts separate entries of the source, which are not always exact repeats. Identical values can stand only once. One block for each molecule: values may come before it.

Columns and labels:
[1] = test system: Canis familiaris; assay: Oral diuretic activity was evaluated by measuring Cl- excretion in dog at 16.2 mg/kg after […] ( 0-6 hr); format: ADME, organism-based, Canis lupus familiaris, Urine; design: dose 16.2 mg/kg, route intraperitoneal; conditions: in vivo
[2] = test system: Canis familiaris; assay: Oral diuretic activity was evaluated by measuring Na+ excretion in dog at 5.4 mg/kg after ip administration ( 0-6 hr); format: ADME, organism-based, Canis lupus familiaris, Urine; design: dose 5.4 mg/kg, route intraperitoneal; conditions: in vivo
Procedure, shortened: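 Urine collected over 0–6 h: spontaneous voids were pooled with bladder urine taken by catheterization at 6 h. Urine volume was measured, and aliquots were analysed for Na+, K+ and Cl− by standard methods. Electrolyte excretion is reported as geometric means.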

[3] = test system: Rattus norvegicus; assay: Oral diuretic activity was evaluated by measuring Na+ excretion in Rat at 27 mg/kg […] ( 0-5 hr); format: ADME, organism-based, Urine; design: dose 27 mg/kg
Procedure, shortened: (§1)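 Female Charles-River rats (150–170 g) were kept overnight on a sugar diet with water ad libitum. Compound was dissolved in DMF, then diluted with water containing Tween 80 (3 drops/100 mL) to a final 4% DMF, and given po in 5.0 mL. Rats were housed three per metabolism cage. Urine from 0–5 h was analysed for Na+, K+ and Cl−, with concurrent placebo controls. Values are mequiv × 100 per cage, geometric mean of three cages per dose.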

[4] = Compound administered orally at a dose of 5 mg/kg was evaluated for salidiuretic activity measured as sodium ion excretion in Rat; format: organism-based; design: dose 5 mg/kg; conditions: Urine
Procedure, shortened: (§2)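 Female Charles-River rats (150–170 g), overnight on sugar diet with water ad libitum. Compound dissolved in DMF, diluted with water containing Tween 80 (final 4% DMF), given po in 5.0 mL; concurrent vehicle placebo. Three rats per metabolism cage; 0–5 h urine analysed for Na+, K+, Cl-. Values: mequiv × 100 per cage, geometric means of three cages per dose; scored 0–6 by Na+.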

[5] = test system: Canis familiaris; assay: Oral diuretic activity was evaluated by measuring K+ excretion in dog at 1.8 mg/kg after ip administration ( 0-6 hr); format: ADME, organism-based, Canis lupus familiaris, Urine; design: dose 1.8 mg/kg, route intraperitoneal; conditions: in vivo
Procedure, shortened: (§3)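 Spontaneous urine was pooled with bladder urine collected by catheterization at 6 h. Volume was measured and Na+, K+ and Cl− were determined by standard methods. Values are geometric means.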

[6] = test system: Rattus norvegicus; assay: Oral diuretic activity was evaluated by measuring K+ excretion in Rat at 81 mg/kg […] ( 0-5 hr); format: ADME, organism-based, Urine; design: dose 81 mg/kg
Procedure, shortened: (§4)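 Female Charles-River rats (150–170 g) were kept overnight on a sugar diet with water ad libitum. Test substance was dissolved in DMF and diluted with water containing Tween 80 to a final 4% DMF vehicle, then given po in 5.0 mL. Rats were housed three per metabolism cage, and 0–5 h urine was assayed for Na⁺, K⁺ and Cl⁻ alongside concurrent placebo groups. Values are mequiv × 100 per cage, geometric means of three cages per dose.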

[7] = test system: Rattus norvegicus; assay: Oral diuretic activity was evaluated by measuring Cl- excretion in Rat at 27 mg/kg after […] ( 0-5 hr); format: ADME, organism-based, Urine; design: dose 27 mg/kg, route intraperitoneal; conditions: in vivo
[8] = test system: Rattus norvegicus; assay: Oral diuretic activity was evaluated by measuring Na+ excretion in Rat at 9 mg/kg […] ( 0-5 hr); format: ADME, organism-based, Urine; design: dose 9 mg/kg; conditions: in vivo, ip; procedure, shortened: as §1
[9] = Evaluated for salidiuretic activity measured as sodium ion excretion in Rat, administered orally at a dose of 16.5 mg/kg; format: organism-based; design: dose 16.5 mg/kg; conditions: Urine; procedure, shortened: as §2
[10] = test system: Rattus norvegicus; assay: Oral diuretic activity was evaluated by measuring Na+ excretion in Rat at 3 mg/kg […] ( 0-5 hr); format: ADME, organism-based, Urine; design: dose 3 mg/kg; conditions: in vivo, ip; procedure, shortened: as §1
[11] = test system: Rattus norvegicus; assay: Evaluated for salidiuretic activity measured as sodium ion excretion in Rat, administered orally at a dose of 50 mg/kg; format: functional, Urine; design: unit not given beside the values; conditions: route oral; procedure, shortened: as §2
[12] = test system: Rattus norvegicus; assay: Oral diuretic activity was evaluated by measuring K+ excretion in Rat at 9 mg/kg […] ( 0-5 hr); format: ADME, organism-based, Urine; design: dose 9 mg/kg; procedure, shortened: as §4
[13] = test system: Rattus norvegicus; assay: Maximum fall in mean arterial blood pressure was measured in SH rats when compound was administered at 20 mg/kg perorally; format: functional; conditions: route oral
[14] = test system: Canis familiaris; assay: Oral diuretic activity was evaluated by measuring Cl- excretion in dog at 1.8 mg/kg after […] ( 0-6 hr); format: ADME, organism-based, Canis lupus familiaris, Urine; design: dose 1.8 mg/kg, route intraperitoneal; conditions: in vivo
[15] = test system: Rattus norvegicus; assay: Oral diuretic activity was evaluated by measuring Cl- excretion in Rat at 81 mg/kg after po administration ( 0-5 hr); conditions: in vivo
[16] = test system: Rattus norvegicus; assay: Oral diuretic activity was evaluated by measuring K+ excretion in Rat at 3 mg/kg after […] ( 0-5 hr); format: ADME, organism-based, Urine; design: dose 3 mg/kg; procedure, shortened: as §4
[17] = test system: Rattus norvegicus; assay: Oral diuretic activity was evaluated by measuring K+ excretion in Rat at 27 mg/kg after po administration ( 0-5 hr); conditions: in vivo
[18] = test system: Rattus norvegicus; assay: Compound administered orally at a dose of 1 mg/kg was evaluated for salidiuretic activity measured as sodium ion excretion in Rat; conditions: in vivo, po
[19] = test system: Rattus norvegicus; assay: Oral diuretic activity was evaluated by measuring Cl- excretion in Rat at 9 mg/kg […] ( 0-5 hr); format: ADME, organism-based, Urine; design: dose 9 mg/kg; conditions: in vivo; procedure, shortened: as §4
[20] = test system: Rattus norvegicus; assay: Oral diuretic activity was evaluated by measuring Na+ excretion in Rat at 81 mg/kg […] ( 0-5 hr); format: ADME, organism-based, Urine; design: dose 81 mg/kg; procedure, shortened: as §1
[21] = test system: Canis familiaris; assay: Oral diuretic activity was evaluated by measuring Cl- excretion in dog at 0.6 mg/kg after […] ( 0-6 hr); format: ADME, organism-based, Canis lupus familiaris, Urine; design: dose 0.6 mg/kg, route intraperitoneal; conditions: in vivo
[22] = test system: Canis familiaris; assay: Oral diuretic activity was evaluated by measuring K+ excretion in dog at 16.2 mg/kg after ip administration ( 0-6 hr); format: ADME, organism-based, Canis lupus familiaris, Urine; design: dose 16.2 mg/kg, route intraperitoneal; conditions: in vivo; procedure, shortened: as §3
[23] = test system: Rattus norvegicus; assay: Oral diuretic activity was evaluated by measuring Cl- excretion in Rat at 3 mg/kg after […] ( 0-5 hr); format: ADME, organism-based, Urine; design: dose 3 mg/kg, route intraperitoneal; conditions: in vivo
[24] = test system: Canis familiaris; assay: Oral diuretic activity was evaluated by measuring Na+ excretion in dog at 0.6 mg/kg after ip administration ( 0-6 hr); format: ADME, organism-based, Canis lupus familiaris, Urine; design: dose 0.6 mg/kg, route intraperitoneal; conditions: in vivo; procedure, shortened: as §3
[25] = test system: Canis familiaris; assay: Oral diuretic activity was evaluated by measuring K+ excretion in dog at 0.6 mg/kg after […] ( 0-6 hr); format: ADME, organism-based, Canis lupus familiaris, Urine; design: dose 0.6 mg/kg, route intraperitoneal; conditions: in vivo
[26] = test system: Canis familiaris; assay: Oral diuretic activity was evaluated by measuring Na+ excretion in dog at 16.2 mg/kg after […] ( 0-6 hr); format: ADME, organism-based, Canis lupus familiaris, Urine; design: dose 16.2 mg/kg; conditions: in vivo
Procedure, shortened: (§5)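 Dogs; spontaneous urine was pooled with bladder urine drained by catheter at the end of 6 h. Urine volume was measured, and aliquots were assayed for Na+, K+ and Cl− by standard methods. Values are geometric means, expressed as mequiv over 0–6 h.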

[27] = test system: Canis familiaris; assay: Oral diuretic activity was evaluated by measuring K+ excretion in dog at 5.4 mg/kg after ip administration ( 0-6 hr); format: ADME, organism-based, Canis lupus familiaris, Urine; design: dose 5.4 mg/kg, route intraperitoneal; conditions: in vivo; procedure, shortened: as §3
[28] = test system: Canis familiaris; assay: Oral diuretic activity was evaluated by measuring Cl- excretion in dog at 5.4 mg/kg after […] ( 0-6 hr); format: ADME, organism-based, Canis lupus familiaris, Urine; design: dose 5.4 mg/kg, route intraperitoneal; conditions: in vivo
[29] = test system: Canis familiaris; assay: Oral diuretic activity was evaluated by measuring Na+ excretion in dog at 1.8 mg/kg after […] ( 0-6 hr); format: ADME, organism-based, Canis lupus familiaris, Urine; design: dose 1.8 mg/kg; conditions: in vivo; procedure, shortened: as §5
[30] = test system: Rattus norvegicus; assay: Oral diuretic activity was evaluated by measuring K+ excretion in Rat at 27 mg/kg […] (0-5 hr); format: ADME, organism-based, Urine; design: dose 27 mg/kg; procedure, shortened: as §4
[31] = test system: Rattus norvegicus; assay: Oral diuretic activity was evaluated by measuring K+ excretion in Rat at 81 mg/kg after […] (0-5 hr); format: ADME, organism-based, Urine; design: dose 81 mg/kg; procedure, shortened: as §4
[32] = test system: Rattus norvegicus; assay: Oral diuretic activity was evaluated by measuring Cl- excretion in Rat at 9 mg/kg […] (0-5 hr); format: ADME, organism-based, Urine; design: dose 9 mg/kg; conditions: in vivo; procedure, shortened: as §4
[33] = test system: Rattus norvegicus; assay: Oral diuretic activity was evaluated by measuring K+ excretion in Rat at 9 mg/kg […] (0-5 hr); format: ADME, organism-based, Urine; design: dose 9 mg/kg; procedure, shortened: as §4
[34] = test system: Rattus norvegicus; assay: Oral diuretic activity was evaluated by measuring Na+ excretion in Rat at 27 mg/kg […] (0-5 hr); format: ADME, organism-based, Urine; design: dose 27 mg/kg; conditions: in vivo; procedure, shortened: as §1
[35] = test system: Rattus norvegicus; assay: Oral diuretic activity was evaluated by measuring Cl- excretion in Rat at 27 mg/kg […] (0-5 hr); format: ADME, organism-based, Urine; design: dose 27 mg/kg; conditions: in vivo
[36] = test system: Rattus norvegicus; assay: Oral diuretic activity was evaluated by measuring Cl- excretion in Rat at 81 mg/kg after po administration (0-5 hr); conditions: in vivo
[37] = species on record: Rattus norvegicus; assay: Time taken for the decrease in arterial pressure was measured; format: functional, Artery
[38] = test system: Rattus norvegicus; assay: Oral diuretic activity was evaluated by measuring Na+ excretion in Rat at 81 mg/kg […] (0-5 hr); format: ADME, organism-based, Urine; design: dose 81 mg/kg; conditions: in vivo
[39] = test system: Rattus norvegicus; assay: Compound administered orally at a dose of 81 mg/kg was evaluated for salidiuretic activity measured as sodium ion excretion in Rat; format: ADME, organism-based, Urine; design: dose 81 mg/kg, route oral; unit not given beside the values; conditions: in vivo, po; procedure, shortened: as §2
[40] = test system: Canis familiaris; assay: Compound administered intravenously at a dose of 5 mg/kg was evaluated for salidiuretic activity measured as sodium ion excretion in Dog; act above 5 mg/kg; format: ADME, organism-based, Canis lupus familiaris, Urine; conditions: in vivo, iv
Procedure, shortened: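 Conditioned female mongrel dogs, postabsorptive, water-loaded (500 mL po) 1 h before sodium pentobarbital anesthesia (30 mg/kg iv). Bladder catheter; creatinine 4 g sc; phosphate–mannitol buffer pH 7.4 infused (3.0 mL/min) throughout. […] Urine Na+ measured; response scored 0–6.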

Diuretic activity [1]: 38.78
Diuretic activity [2]: 33.15
Diuretic activity [3]: 2.17
Diuretic activity [5]: 3.62
Diuretic activity [6]: 0.44
Diuretic activity [7]: 3.14
Diuretic activity [8]: 2.02
Diuretic activity [10]: 1.14
Diuretic activity [12]: 0.56
Diuretic activity [14]: 22.93
Diuretic activity [15]: 3.2
Diuretic activity [16]: 0.44
Diuretic activity [17]: 0.55
Diuretic activity [18]: 0.7
Diuretic activity [19]: 2.84
Diuretic activity [20]: 2.29
Diuretic activity [21]: 9.91
Diuretic activity [22]: 6.25
Diuretic activity [23]: 1.62
Diuretic activity [24]: 8.12
Diuretic activity [25]: 2.01
Diuretic activity [26]: 33.33
Diuretic activity [27]: 5.9
Diuretic activity [28]: 37.15
Diuretic activity [29]: 19.43
Structure (SMILES): CCc1c(Cl)c(C)c(CN)c(O)c1Cl.Cl
Diuretic activity [4]: 2.6
Diuretic activity [9]: 3.3
Diuretic activity [11]: 3.6
MAP [13]: 10 mmHg

Diuretic activity [30]: 0.07
Diuretic activity [31]: 0.11
Diuretic activity [32]: 0.02
Diuretic activity [33]: 0.27
Diuretic activity [34]: 0.04
Diuretic activity [35]: 0.02
Diuretic activity [36]: 0.01
Diuretic activity [38]: 0.17
Structure (SMILES): NNc1nncc2ccccc12 [HYDRALAZINE]
Duration [37]: 8 h and 18 h

Diuretic activity [39]: 2.4
Diuretic activity [40]: active above 5 mg/kg
Structure (SMILES): NCc1cc(Cl)cc(Cl)c1O
Diuretic activity [4]: 0.4
Diuretic activity [9]: 0.6
Diuretic activity [11]: 1.8
